# Assay results: ChEMBL document CHEMBL2321865 (J Med Chem, 2013)
# The source made the active and inactive calls.
# What was measured:
# [1] = molecular target: Mu-type opioid receptor (Cavia porcellus, UniProt P97266); assay: Inhibition of MOR in Hartley guinea pig ileum longitudinal muscle myenteric plexus assessed as inhibition of electrically-stimulated muscle contraction after 3 mins; assay type: tissue-based
# Procedure, shortened: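 Longitudinal muscle-myenteric plexus strips from male Hartley guinea pigs (150-400 g) in oxygenated Krebs at 37 °C. Stimulated at 0.1 Hz, 0.4 ms pulses, supramaximal voltage. […] IC₅₀ by Hill fit, at least four assays.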
# [2] = molecular target: Delta-type opioid receptor (Rattus norvegicus, UniProt P33533); assay: Displacement of [3H]Deltorphin from DOR in Sprague-Dawley rat brain membrane after 180 mins by scintillation counting analysis; assay type: cell membranes
# Procedure, shortened: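 Whole brain homogenate from male Sprague-Dawley rats, pre-incubated 30 min at 25 °C to remove endogenous opioids. Six to seven test concentrations; rapid filtration; nonlinear least-squares fit; at least two assays, each in duplicate.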
# [3] = molecular target: Delta-type opioid receptor (Mus musculus, UniProt P32300); assay: Inhibition of DOR in ICR mouse vas deferens assessed as inhibition of electrically-stimulated muscle contraction after 3 mins; set-up: species or system Muscle tissue
# Procedure, shortened: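 Vas deferens from male ICR mice, 25-30 g, in Mg-free Krebs at 37 °C under 95% O₂/5% CO₂. Transmural stimulation at 0.1 Hz, 2.0 ms pulses, supramaximal voltage. Cumulative curves over five to seven concentrations; inhibition read 3 min after each addition. IC₅₀ from a Hill fit, at least four assays.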
# [4] = system: Mus musculus; assay: Antinociceptive activity in CD1 mouse assessed as paw licking and jumping latency at 3000 nmol, iv measured after 15 to 60 mins by hot plate test relative to vehicle-treated control; assay type: functional
# Procedure, shortened: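 Male CD-1 mice, 25-30 g, lightly isoflurane-anaesthetised, dosed into the tail vein at 5 mL/kg. Hot plate at 55.0 °C; latency to paw lick or jump, cut-off 60 s. Baseline is the mean of three readings 15 min apart; readings to 180 min. %MPE = (post-drug − baseline)/(cut-off − baseline)×100. Mean ± S.E.M.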
# [5] = system: Mus musculus; assay: Antinociceptive activity in CD1 mouse assessed as paw licking and jumping latency at 0.6 nmol, icv measured after 30 to 45 mins by hot plate test relative to vehicle-treated control; assay type: functional
# Procedure, shortened: (§1)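 Male CD-1 mice, 25-30 g, lightly isoflurane-anaesthetised; i.c.v. injection 2 mm caudal, 2 mm lateral to bregma, 3 mm deep, 5 µL. Hot plate held at 55.0 °C; latency to paw lick or jump, cut-off 60 s. Baseline is the mean of three readings 15 min apart. Latencies taken at 15-120 min after dosing and expressed as %MPE.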
# [6] = system: Mus musculus; assay: Antinociceptive activity in CD1 mouse assessed as tail withdrawal latency at 3000 nmol, iv measured after 15 to 60 mins by tail flick test relative to vehicle-treated control; assay type: functional
# Procedure, shortened: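 Male CD-1 mice, lightly isoflurane-anaesthetised, given tail-vein injection at 5 mL/kg. Tail-flick latency to radiant heat focused 3-4 cm from the tail tip, cut-off 15 s. Baseline is the mean of three readings; readings at 15-180 min; expressed as %MPE. Mean ± S.E.M.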
# [7] = system: Mus musculus; assay: Antinociceptive activity in CD1 mouse assessed as paw licking and jumping latency at 0.6 nmol, icv measured after 15 to 30 mins by hot plate test; assay type: functional, organism-based; procedure, shortened: as §1
# [8] = system: Mus musculus; assay: Antinociceptive activity in CD1 mouse assessed as tail withdrawal latency at 0.6 nmol, icv measured after 15 to 30 mins by tail flick test; assay type: functional, organism-based
# Procedure, shortened: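 Male CD-1 mice given i.c.v. injection (5 µL; 2 mm caudal, 2 mm lateral to bregma, 3 mm deep) under light isoflurane. Radiant heat focused 3-4 cm from the tail tip; withdrawal latency recorded, cut-off 15 s. Baseline is the mean of three readings 15 min apart; readings at 15-120 min; %MPE.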
# Chain of Mu-type opioid receptor (P97266 whole entry): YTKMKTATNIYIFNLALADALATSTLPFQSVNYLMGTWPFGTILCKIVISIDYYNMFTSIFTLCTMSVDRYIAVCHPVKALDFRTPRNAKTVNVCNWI
# Chain of Delta-type opioid receptor (Mus musculus, UniProt P32300) (P32300 whole entry): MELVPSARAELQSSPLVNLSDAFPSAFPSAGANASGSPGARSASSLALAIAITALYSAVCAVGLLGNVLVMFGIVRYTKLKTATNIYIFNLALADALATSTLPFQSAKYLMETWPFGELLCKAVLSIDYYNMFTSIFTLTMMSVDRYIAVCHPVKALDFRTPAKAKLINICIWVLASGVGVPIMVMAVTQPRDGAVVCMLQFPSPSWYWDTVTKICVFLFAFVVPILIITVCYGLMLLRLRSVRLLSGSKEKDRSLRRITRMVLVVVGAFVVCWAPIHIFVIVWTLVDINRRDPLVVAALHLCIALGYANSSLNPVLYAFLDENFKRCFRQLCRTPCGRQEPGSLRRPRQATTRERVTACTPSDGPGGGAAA
# Chain of Delta-type opioid receptor (Rattus norvegicus, UniProt P33533) (P33533 whole entry): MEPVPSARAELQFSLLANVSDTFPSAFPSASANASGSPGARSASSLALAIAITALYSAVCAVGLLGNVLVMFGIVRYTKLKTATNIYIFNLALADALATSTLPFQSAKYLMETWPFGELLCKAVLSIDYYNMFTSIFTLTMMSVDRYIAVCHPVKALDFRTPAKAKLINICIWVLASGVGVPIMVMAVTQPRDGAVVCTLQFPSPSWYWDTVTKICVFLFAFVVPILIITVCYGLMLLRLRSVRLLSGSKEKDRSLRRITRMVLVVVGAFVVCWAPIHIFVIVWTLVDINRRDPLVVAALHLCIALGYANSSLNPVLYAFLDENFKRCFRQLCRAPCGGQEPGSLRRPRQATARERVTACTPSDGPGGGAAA
SMILES,IC50 [1],Ki [2],IC50 [3],Activity [4],MPE [5],Activity [6],Activity [7],Activity [8]
C[C@@H](NC(=O)C[C@@H](N)Cc1ccc(O)cc1)C(=O)NCC(=O)N[C@@H](Cc1ccccc1)C(=O)N[C@H](CC(=O)N[C@H](C)C(=O)NCC(=O)N[C@@H](Cc1ccccc1)C(N)=O)Cc1ccc(O)cc1,670 nM,480 nM,710 nM,,,,,
C[C@@H](NC(=O)[C@@H](N)Cc1ccc(O)cc1)C(=O)NCC(=O)N[C@@H](Cc1ccccc1)C(=O)NNC(=O)[C@H](Cc1ccccc1)NC(=O)CNC(=O)[C@@H](C)NC(=O)[C@@H](N)Cc1ccc(O)cc1 [BIPHALIN],,,,Active,100%,Active,Active,Active
